Screening data as filed in PubChem BioAssay.
Only some compounds are listed: those with a hit (about 1.2% of all), similar ones and a draw of the others.
TbHK1 inh = T. brucei hexokinase 1 inhibition | recombinant TbHK1, G6PDH-coupled NADH A340 | inhibition, % at 10 µM | hit rate 0.11% among 220,000 | AID 1430;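 active = inhibition of 50% or more in the single-dose primary screen; inactive = inhibition below 50%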
HKDC1 inh = HKDC1 (human) hexokinase inhibition | inhibition, % at 20 µM | recombinant HKDC1, G6PDH/diaphorase resazurin coupled fluorescence | hit rate 0.16% among 340,000;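 active = inhibition above about 35% when tested at 20 µM, limit read from the data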;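 also: plate controls were DMSO wells with enzyme for no effect and DMSO wells lacking enzyme for full effect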
Target sequence (Q2TB90 whole entry, looked up): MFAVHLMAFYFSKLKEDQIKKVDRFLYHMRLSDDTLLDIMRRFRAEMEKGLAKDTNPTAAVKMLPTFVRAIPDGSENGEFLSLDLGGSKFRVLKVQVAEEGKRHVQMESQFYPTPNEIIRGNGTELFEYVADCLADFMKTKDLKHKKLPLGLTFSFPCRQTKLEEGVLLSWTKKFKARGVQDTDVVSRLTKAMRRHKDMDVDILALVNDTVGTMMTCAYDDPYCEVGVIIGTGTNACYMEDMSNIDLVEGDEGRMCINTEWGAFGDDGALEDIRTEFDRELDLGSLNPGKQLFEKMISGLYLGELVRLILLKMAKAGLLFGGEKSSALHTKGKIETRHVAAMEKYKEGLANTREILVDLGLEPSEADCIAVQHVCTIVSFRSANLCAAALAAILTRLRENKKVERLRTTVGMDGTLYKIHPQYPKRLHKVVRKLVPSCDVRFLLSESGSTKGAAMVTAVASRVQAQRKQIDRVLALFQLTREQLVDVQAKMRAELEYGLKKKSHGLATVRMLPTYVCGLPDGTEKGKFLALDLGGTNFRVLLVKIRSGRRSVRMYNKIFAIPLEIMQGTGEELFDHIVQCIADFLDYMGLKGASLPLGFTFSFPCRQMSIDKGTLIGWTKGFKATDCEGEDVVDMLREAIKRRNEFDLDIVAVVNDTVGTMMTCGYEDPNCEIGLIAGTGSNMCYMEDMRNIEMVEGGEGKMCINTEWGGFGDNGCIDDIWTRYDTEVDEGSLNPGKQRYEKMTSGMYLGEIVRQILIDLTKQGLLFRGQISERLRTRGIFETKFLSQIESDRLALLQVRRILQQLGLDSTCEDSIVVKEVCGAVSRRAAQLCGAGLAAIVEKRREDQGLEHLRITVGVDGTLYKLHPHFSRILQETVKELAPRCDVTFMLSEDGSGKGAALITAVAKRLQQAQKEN
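Assay system: recombinant HKDC1 hexokinase; detection: coupled resazurin fluorescence, excitation 525 nm, emission 613 nm; benchmarks: DMSO-plus-enzyme-mix negative control, buffer-substituted positive control; compound dosing: single 20 µM dose; schedule: 90 min at room temperature in dark; also added: glucose plus 1 mM ATP as hexokinase substrates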
Diaphorase inh = counter-screen for diaphorase-based assays: diaphorase inhibitors and chemical oxidizers. hit rate 0.69% among 190,000. diaphorase resazurin-to-resorufin fluorescence, NADH, 16 min; bacterial (C. kluyveri) enzyme, not human. inhibition, % at 20 µM. AID 1217;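 active = primary screen inhibition at 20 µM above a set limit, cut at about 50% in these data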;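 also: plate controls were DMSO with full reaction for no effect and wells lacking NADH for full effect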
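Test system: diaphorase enzyme from Clostridium kluyveri; amount: diaphorase at 0.14 U/mL in enzyme working solution; detection: fluorescence of resorufin formed from resazurin, Ex 544/Em 590 nm; times: reaction incubation of 16 min at room temperature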
G6PDH counter = L. mesenteroides G6PDH inhibition counter-screen; Purified L. mesenteroides G6PDH, diaphorase/resazurin coupled fluorescence, 45 min; inhibition, % at 5 µM; hit rate 0.12% among 200,000; in the data active = inhibition above about 50%
PfGluPho inh = PfG6PD (Plasmodium falciparum) enzyme inhibition; inhibition, % at 20 µM; AID 504690; PfGluPho enzyme, NADPH resazurin-diaphorase fluorescence; hit rate 0.78% among 350,000;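 active = inhibition reaching at least a set limit at 20 µM in the primary screen, cut at about 59% in these data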;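 also: 0% = DMSO wells with substrate and 100% = DMSO wells lacking glucose-6-phosphate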
HKDC1 act conf2 = confirmation of human HKDC1 activators; shares compounds with HKDC1 inh; recombinant HKDC1, G6PDH/diaphorase resazurin fluorescence; hits give low values; inhibition, % at 20 µM; hit rate 14% among 740; AID 504708;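 active = inhibition at or below a set negative limit, negative inhibition meaning the enzyme was activated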
Numbers without * were called inactive; x = not tested or not shown.

SMILES	TbHK1 inh	HKDC1 inh	Diaphorase inh	G6PDH counter	PfGluPho inh	HKDC1 act conf2
COC(=O)c1c(C)[nH]c(C(=O)OC(C)C(=O)NC2CCCCC2C)c1C (stereo not drawn)	x	x	x	x	-16	x
CCc1nn2c(=O)cc(COc3ccc(/C=C4\C(=N)N5N=C(C)SC5=NC4=O)cc3)nc2s1	-28	58*	30	-6	-24	-27
CC(=NNc1nc2ccccc2o1)c1cc2ccccc2cn1	x	-48	x	x	40	-77*
COc1ccccc1N(C(=O)CCl)c1cn(C(C)=O)c2ccccc12	-7	8	x	x	-13	x
Cn1nccc1C(=O)N1CCN(c2cccc(Cl)c2)CC1	x	39*	x	x	14	-29
O=C(Nc1ccccn1)c1ccc(C(=O)Nc2ccccn2)cc1	x	3	x	x	-12	x
O=S(=O)(NC1c2cccc3cccc(c23)C1N1CCNCC1)c1ccccc1 (stereo not drawn)	1	-56	36	-24	-42	-95*
N#CC(C#N)=c1ccc2c(c1)N1C3=C(CCCC3)CC3CCCCC31N=2 (stereo not drawn)	-7	39*	76*	-32	46	-9
CC(=O)Nc1ccc(OCc2cn(CC(=O)c3ccc(O)cc3)nn2)cc1	x	x	x	x	34	x
Cc1[nH]c(=O)c(C#N)c2c1CCCC2	-24	-8	7	2	-7	x
CN(C)c1cccc2c1C(=O)c1ccccc1C2=O	-9	7	28	29	2	x
Cc1cccc(N(CC(=O)NC2CCCC2)C(=O)CNC(=O)c2ccco2)c1C	x	-2	x	x	6	x
CC(=O)c1ccc(NC(=O)C(C)OC(=O)c2ccc(NS(=O)(=O)c3ccc(F)c(F)c3)cc2)cc1 (stereo not drawn)	-8	0	14	-4	-28	x
O=C(NCc1ccc(Cl)cc1)c1n[nH]c([N+](=O)[O-])c1Cl	-6	-3	-10	11	-7	x
Cc1cc2cc(CN(Cc3cccs3)S(=O)(=O)c3ccc4c(c3)OCCO4)c(=O)[nH]c2cc1C	-4	-47	6	-16	5	-16
COc1ccc2c(c1)C(=NNC(=O)c1ccccn1)c1cc(OC)ccc1-2	-40	42*	5	-14	17	-13
Cc1cc(C)cc(N2C(=O)c3nccnc3C2=O)c1	24	4	24	7	-23	x
O=C(Nc1ccc(F)cc1F)C1CCN(S(=O)(=O)c2cccnc2)CC1	x	-2	x	x	-11	x
Cc1cccc(N=C2NN=C(c3ccc4c(c3)OCCO4)CS2)c1	-17	-62	12	4	12	-19
O=c1[nH]c(C2CCCN(S(=O)(=O)c3ccc(F)cc3)C2)nc2c1nnn2Cc1ccc(F)cc1 (stereo not drawn)	x	-3	x	x	-10	x
CCN(C(=O)COC(=O)c1ccc(=O)n(Cc2ccccc2)n1)C1CCCCC1	x	5	x	x	-15	x
O=C(CNC(=O)c1ccc2c(c1)OCCO2)N/N=C/c1ccc(O)cc1O	-16	-51	16	8	-18	18
Cc1cc(NC(=O)COC(=O)C2CC(=O)N(c3ccc(Cl)cc3)C2)no1 (stereo not drawn)	x	-3	x	x	-19	x
CC1CC(C)CN(C(=O)c2cccc(N3C(=O)c4ccccc4C3=O)c2)C1 (stereo not drawn)	x	4	x	x	-15	x
CNC(=O)C[C@H]1C(=O)N(Cc2ccccc2)C[C@@H]1C	x	x	x	x	-7	x
SMILES	TbHK1 inh	HKDC1 inh	Diaphorase inh	G6PDH counter	PfGluPho inh	HKDC1 act conf2
CCN(CC)S(=O)(=O)c1ccc(N/N=C(\C)c2ccc(OC)cc2O)nc1	-42	31	x	x	53	20
O=C(CN1C(=O)/C(=C2\SC(=S)N(CCS(=O)(=O)O)C2=O)c2ccccc21)Nc1cccc(Br)c1	x	58*	x	x	24	13
CC(=NNC(=S)SCc1ccccc1)c1ccccn1	x	-47	x	x	-6	-28*
COc1ccc(N=Nc2c(C)[nH]c3ccccc23)cc1	x	1	x	x	19	x
O=C(O)c1cccc(Nc2ncnc3c2cnn3-c2ccccc2)c1	-2	1	9	2	-13	x
CC(C)Nc1nnc(SCC(=O)Nc2ccc3c(c2)C(=O)c2ccccc2C3=O)s1	-2	43*	52*	5	36	53
CC1(C(=O)N2CCC(CC3CC(c4cccc(Br)c4)=NO3)(C(=O)NCC3CCCCC3)CC2)CC1 (stereo not drawn)	x	2	x	x	-4	x
COCc1cc(C2C(C(=O)c3ccco3)=C(O)C(=O)N2CCOCCO)ccc1O (stereo not drawn)	-22	35*	20	1	5	-40*
CC(=NNC(=S)Nc1cccc(Cl)c1)c1ccccn1	x	-46	x	x	35	-63*
O=[N+]([O-])c1ccc(-c2csc(N/N=C/c3cccnc3)n2)cc1	-18	36*	-2	-4	24	-25
O=c1[nH]c(=O)c2nc3c4ccccc4c4ccccc4c3nc2[nH]1	-2	37*	38	12	3	-2
CCN(CCS(=O)(=O)c1ccc(Cl)cc1)C(=O)Nc1ccccc1	-1	0	x	x	0	x
CN1CCc2c(C#N)c(N3CCCCC3)nc(NCc3ccccc3)c2C1	-12	12	17	23	3	x
O=C(C[n+]1ccccc1)N/N=C/c1cc(Br)ccc1O	x	-9	x	x	-49	x
CC(C)(C)c1nnc(N/N=C/c2cc(Br)ccc2O)n(N)c1=O	2	-43	26	15	-5	-49*
Cn1c(=O)c(C(=O)COC(=O)c2cc(-c3ccco3)nc3ccccc23)c(N)n(Cc2ccccc2)c1=O	-2	x	15	18	x	x
Cn1c2ccccc2c(=O)c2ccc(C#CC3(N)CCCCC3)cc21	x	10	x	x	20	x
O=C(N/N=C/c1ccncc1)C1CC1(c1ccccc1)c1ccccc1 (stereo not drawn)	-6	6	x	x	-2	x
O=c1cc(-c2cccc(Br)c2)nc(-c2ccccc2F)o1	4	31	7	5	0	12
Cc1ccc(S(=O)(=O)O/N=C2\CCCc3ccccc32)cc1	1	17	32	8	-9	x
COc1ccc(-c2[nH]c(-c3ccc(SC)cc3)nc2SCC(=O)Nc2nccs2)cc1	-1	-54	22	0	15	-36*
CC(=NNC(=S)N1CC2CCC(CC2)C1)c1cccc(C)n1	x	-47	x	x	13	-52*
COc1ccccc1/C=N/NC(=O)c1ccccc1Cl	-9	-5	10	5	9	x
CC(=O)NC1C(=O)N(CCN2CCOCC2)c2ccc(F)cc21 (stereo not drawn)	x	79*	x	x	8	61
Cc1cc2nnc(SCC(=O)Nc3cc(S(=O)(=O)N4CCOCC4)ccc3Cl)n2c2ccccc12	-16	48*	48	1	39	37
C[C@@H](CC#N)CN1CC[C@H](C(C)(C)C)CCC1=O	x	-4	x	x	-3	x
CC1=NNC(=O)/C1=C\c1cn(-c2ccccc2)nc1-c1ccc(Cl)cc1	-11	37*	14	2	-2	2
O=C(N/N=C\c1c(O)ccc2ccccc12)c1ccc(O)cc1	x	1	x	x	4	x
C=CCN(CC=C)Cc1c(O)ccc2c1oc(=O)c1ccccc12	-2	34	x	x	30	23
